≈ marks a conversion by molar mass, not a printed value.
Key:
E6SM [1] = assay: 50% Minimum inhibitory concentration which is required to reduce cytopathogenicity induced by (196) strain of HSV-2 virus on human E6SM cells.; type: functional
In short: (§1)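 Confluent cell monolayers infected with 100 CCID50 virus and left 1 h for adsorption. Residual virus then removed and compound added at serial dilutions (400, 200, 100 ... µg/mL). Value is the concentration giving 50% reduction of CPE.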

E6SM [2] = assay: 50% Minimum inhibitory concentration which is required to reduce cytopathogenicity induced by (G) strain of HSV-2 virus on human E6SM cells.; type: functional; in short: as §1
E6SM [3] = assay: 50% Minimum inhibitory concentration which is required to reduce cytopathogenicity induced by (KOS) strain of HSV-1 virus on human E6SM cells.; type: functional; in short: as §1
E6SM [4] = assay: 50% Minimum inhibitory concentration which is required to reduce cytopathogenicity induced by (Lyons) strain of HSV-2 virus on human E6SM cells.; type: functional; in short: as §1
E6SM [5] = assay: 50% Minimum inhibitory concentration which is required to reduce cytopathogenicity induced by (Mc Intyre) strain of HSV-1 virus on human E6SM cells.; type: functional; in short: as §1
E6SM [6] = assay: 50% Minimum inhibitory concentration which is required to reduce cytopathogenicity induced by TK-(B2006) strain of HSV-1 virus on human E6SM cells.; type: functional; in short: as §1
HEL [7] = assay: 50% Minimum inhibitory concentration which is required to reduce cytopathogenicity induced by TK-(B2006) strain of HSV-1 virus on human embryonic HEL cells.; type: functional; in short: as §1
HEL [8] = assay: 50% Minimum inhibitory concentration which is required to reduce cytopathogenicity induced by (G) strain of HSV-2 virus on human embryonic HEL cells.; type: functional; in short: as §1
HEL [9] = assay: 50% Minimum inhibitory concentration which is required to reduce cytopathogenicity induced by (KOS) strain of HSV-1 virus on human embryonic HEL cells.; type: functional; in short: as §1
HEL [10] = assay: 50% Minimum inhibitory concentration which is required to reduce cytopathogenicity induced by (Lyons) strain of HSV-2 virus on human embryonic HEL cells.; type: functional; in short: as §1
HEL [11] = assay: 50% Minimum inhibitory concentration which is required to reduce cytopathogenicity induced by (Mc Intyre) strain of HSV-1 virus on human embryonic HEL cells.; type: functional; in short: as §1
[12] = Minimum cytotoxic concentration which causes microscopically detectable alteration of normal cell morphology after 2 days of incubation.; type: functional; details: 48 h
In short: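 Uninfected E6SM cells exposed to compound for 2 days. Minimum concentration giving a microscopically detectable change in normal cell morphology recorded.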

E6SM [13] = assay: 50% Minimum inhibitory concentration which is required to reduce cytopathogenicity induced by (F) strain of HSV-1 virus on human E6SM cells.; type: functional; in short: as §1
CEM-TK(-) [14] = assay: Cytotoxic concentration which is required to reduce CEM/TK- cell viability by 50%.; type: functional; details: Homo sapiens
CEM-TK(-) [15] = assay: 50% effective concentration of compound which is required to protect Thymidine kinase deficient human CEM (CEM/TK-) cells against HIV-2.; type: functional, cell-based
CCRF-CEM [16] = assay: Cytotoxic concentration which is required to reduce human CEM cell viability by 50%.; type: functional
In short: (§2)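 Human CEM or Molt-4 cells seeded at 7.5 × 10^5 cells/mL with varying compound concentrations. Incubated 3 days at 37 °C in humidified CO2. Viable cells counted with a Coulter counter. Value is the concentration reducing viable cell number by 50%.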

CCRF-CEM [17] = assay: 50% effective concentration of compound which is required to protect human CEM cells against HIV-1 induced giant cell formation.; type: functional, cell-based
In short: (§3)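 CEM cells at 250000–300000 cells/mL infected with HIV-1 (IIIB) or HIV-2 (ROD) at 100 CCID50/mL. Infected cells mixed with serial compound dilutions and incubated 4 days at 37 °C. Syncytium (giant cell) formation then scored. Values averaged over two independent experiments.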

CCRF-CEM [18] = assay: 50% effective concentration of compound which is required to protect human CEM cells against HIV-2 induced giant cell formation.; type: functional, cell-based; in short: as §3
FM3A [19] = assay: EC50 is the cytotoxic concentration of compound required to reduce FM3A/TK- (Thymidine kinase deficient murine mammary carcinoma cells) cell viability by 50%.; type: functional, cell-based; details: Mus musculus
In short: (§4)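 Murine L1210 or FM3A-derived cells seeded at 5 × 10^5 cells/mL with varying compound concentrations. Incubated 2 days at 37 °C in humidified CO2. Viable cells counted with a Coulter counter. Value is the concentration reducing viable cell number by 50%.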

FM3A [20] = assay: EC50 is the cytotoxic concentration of compound required to reduce FM3A/TK- HSV-1TK+ cell viability by 50%.; type: functional, cell-based; details: Mus musculus; in short: as §4
FM3A [21] = assay: EC50 is the cytotoxic concentration of compound required to reduce FM3A (murine mammary carcinoma cells) cell viability by 50%.; type: functional, cell-based; details: Mus musculus; in short: as §4
MT4 [22] = assay: 50% effective concentration of compound which is required to protect human MT-4 cells against cytopathogenicity of HIV-1.; type: functional, cell-based
MT4 [23] = assay: 50% effective concentration of compound which is required to protect human MT-4 cells against cytopathogenicity of HIV-2.; type: functional, cell-based
L1210 = assay: EC50 is the cytotoxic concentration of compound required to reduce L1210 (murine leukemia cells) cell viability by 50%.; type: functional, cell-based; details: Mus musculus; in short: as §4
MT4 [24] = assay: Cytotoxic concentration which is required to reduce human MT-4 cell viability by 50%.; type: functional
MOLT-4 = assay: EC50 is the cytotoxic concentration of compound required to reduce Molt4/C8 (human T-lymphocyte) cell viability by 50%.; type: functional, cell-based; in short: as §2
[25] = Selectivity index of HIV-1 and HIV-2 with respect to CEM cells; type: functional, CCRF-CEM
In short: (§5)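 Selectivity index calculated as average CC50 divided by average EC50. Each average comes from two independent experiments, using HIV-1 (IIIB) and HIV-2 (ROD) in CEM or MT-4 cells.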

[26] = Selectivity index of HIV-1 and HIV-2 with respect to MT-4 cells; type: functional, MT4; in short: as §5
HepG2 = assay: 50% Effective concentration of compound required for inhibiting intracellular viral replicative intermediate DNA in HBV-transfected 2.2.15 cell line.; type: functional, cell-based; details: Homo sapiens
In short: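 2.2.15 cells (HBV-transfected, Hep-G2-derived) in DMEM with 4% FBS and 0.5 mM glutamine; drug exposure 9 days, medium changed every 3 days. Total intracellular DNA extracted and Southern-blotted with a 32P-labelled full-length HBV probe. Replicative intermediate DNA in treated cells compared with untreated 2.2.15 cells; Hep-G2 as negative control.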

HEL [27] = assay: 50% Minimum inhibitory concentration which is required to reduce cytopathogenicity induced by (OKA) strain of Varicella Zoster virus on human embryonic HEL cells.; type: functional
HeLa = assay: 50% Minimum inhibitory concentration which is required to reduce cytopathogenicity induced by Vesicular Stomatitis virus (VSV) in Hela cells.; type: functional; details: Homo sapiens; in short: as §1
E6SM [28] = assay: 50% Minimum inhibitory concentration which is required to reduce cytopathogenicity induced by Vaccinia virus (VV) on human E6SM cells.; type: functional; in short: as §1

Structure (SMILES) | MIC (E6SM [1]) [µg/mL] | MIC (E6SM [2]) [µg/mL] | MIC (E6SM [3]) [µg/mL] | MIC (E6SM [4]) [µg/mL] | MIC (E6SM [5]) [µg/mL] | MIC (E6SM [6]) [µg/mL] | MIC (HEL [7]) [µg/mL] | MIC (HEL [8]) [µg/mL] | MIC (HEL [9]) [µg/mL] | MIC (HEL [10]) [µg/mL] | MIC (HEL [11]) [µg/mL] | MCC [12] [µg/mL] | MIC (E6SM [13]) [µg/mL] | CC50 (CEM-TK(-) [14]) [µg/mL] | EC50 (CEM-TK(-) [15]) [µg/mL] | CC50 (CCRF-CEM [16]) [µg/mL] | EC50 (CCRF-CEM [17]) [µg/mL] | EC50 (CCRF-CEM [18]) [µg/mL] | EC50 (FM3A [19]) [µg/mL] | EC50 (FM3A [20]) [µg/mL] | other results
O=c1[nH]c(=O)n([C@H]2C[C@H](O)[C@@H](CO)O2)cc1/C=C/Br [BRIVUDINE] | > 400 | 90 (≈ 270 µM) | 0.007 (≈ 0.021 µM) | > 400 | 90 (≈ 270 µM) | 10 (≈ 30 µM) | 50 (≈ 150 µM) | 30 (≈ 90.1 µM) | 0.005 (≈ 0.015 µM) | 5 (≈ 15 µM) | 0.003 (≈ 0.00901 µM) | > 300 | 0.02 (≈ 0.06 µM) |  |  |  |  |  |  |  | 
Cc1cn(C2CC([N+](=O)[O-])C(CO)O2)c(=O)[nH]c1=O (configuration not stated) | > 200 | > 200 | > 200 | > 200 | > 200 | > 200 | > 50 | 20 (≈ 73.7 µM) | 5 (≈ 18.4 µM) | 25 (≈ 92.2 µM) | 20 (≈ 73.7 µM) | > 200 | > 200 | > 200 | > 100 | 168 (≈ 619 µM) | > 100 | 100 (≈ 369 µM) | > 200 | > 200 | EC50 (FM3A [21]): > 200 µg/mL; EC50 (MT4 [22]): 1 µg/mL (≈ 3.69 µM); EC50 (MT4 [23]): 2.2 µg/mL (≈ 8.11 µM); EC50 (L1210): 58 µg/mL (≈ 214 µM); CC50 (MT4 [24]): 93 µg/mL (≈ 343 µM); EC50 (MOLT-4): 70 µg/mL (≈ 258 µM); Selectivity index [25]: >1.7; Selectivity index [26]: 79
Cc1cn(C2C/C(=N\O)C(CO)O2)c(=O)[nH]c1=O (configuration not stated) | 11 (≈ 43.1 µM) | 0.7 (≈ 2.74 µM) | 0.4 (≈ 1.57 µM) | 1.4 (≈ 5.49 µM) | 1.3 (≈ 5.09 µM) | > 200 | > 50 | 0.5 (≈ 1.96 µM) | 1.4 (≈ 5.49 µM) | 0.31 (≈ 1.21 µM) | 0.85 (≈ 3.33 µM) | > 400 | 0.5 (≈ 1.96 µM) | > 100 | 20 (≈ 78.4 µM) | 9.9 (≈ 38.8 µM) | 0.4 (≈ 1.57 µM) | 0.35 (≈ 1.37 µM) | > 200 | > 200 | EC50 (HepG2): 0.25 µg/mL (≈ 0.98 µM); EC50 (FM3A [21]): > 200 µg/mL; MIC (HEL [27]): 20 µg/mL (≈ 78.4 µM); MIC (HeLa): 135 µg/mL (≈ 529 µM); EC50 (MT4 [22]): 0.025 µg/mL (≈ 0.098 µM); EC50 (MT4 [23]): 0.03 µg/mL (≈ 0.118 µM); EC50 (L1210): 1.1 µg/mL (≈ 4.31 µM); CC50 (MT4 [24]): 1.6 µg/mL (≈ 6.27 µM); EC50 (MOLT-4): 1.2 µg/mL (≈ 4.7 µM); Selectivity index [25]: 28; Selectivity index [26]: 88
CC(=O)O/N=C1/C[C@H](n2cc(C)c(=O)[nH]c2=O)O[C@@H]1CO.CC(=O)O/N=C1\C[C@H](n2cc(C)c(=O)[nH]c2=O)O[C@@H]1CO (racemic) | 70 | 1 | 0.9 | 4 | 2 | > 200 | > 5 | 2.8 | 3.8 | 2 | 2.7 | 400 | 5 | > 200 | > 20 | 104 | 1 | 0.8 | > 200 | > 200 | MIC (E6SM [28]): 70 µg/mL; EC50 (FM3A [21]): > 200 µg/mL; MIC (HEL [27]): 20 µg/mL; EC50 (MT4 [22]): 0.05 µg/mL; EC50 (MT4 [23]): 0.05 µg/mL; EC50 (L1210): 19 µg/mL; CC50 (MT4 [24]): 7.1 µg/mL; EC50 (MOLT-4): 14 µg/mL; Selectivity index [25]: 130; Selectivity index [26]: 182
